Only some compounds are listed: those with a hit (about 3.8% of all), similar ones and a draw of the others.
RAM inhibit: inhibitors of the yeast RAM network, primary screen, dse1pr::URA3 reporter, 5-FOA selection; inhibition, % at 50 µM; AID 868, 2007; 190,000 compounds, 1.8% hits; S. cerevisiae dse1pr::URA3 reporter, 5-FOA growth OD615, 2 d; analog-sensitive cbk1-as2 kinase mutant strain;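 active = inhibition above a set limit, 3 SD over mean compound inhibition, cut at about 8.4% in these data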;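 note: 0% = DMSO-only wells with no growth and 100% = 10 µM 1-NA-PP1 full growth; inhibition rescues growth on 5-FOA so higher OD means more RAM inhibition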
NPY2 pot ag: NPY-Y2 potentiators or agonists, primary screen, cell-based. Neuropeptide Y receptor type 2 (Homo sapiens), P49146. cells expressing NPY-Y2, potentiator/agonist read-out. activation, % at 3.6 µM. 220,000 compounds, 0.45% hits. AID 1359, 2008; in the data active = activation above about 27%;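 note: cells stimulated with NPY near EC25 plus isoproterenol at EC100; 0% = vehicle plus submaximal agonist and 100% = vehicle plus saturating agonist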
Target sequence (P49146 whole entry, looked up): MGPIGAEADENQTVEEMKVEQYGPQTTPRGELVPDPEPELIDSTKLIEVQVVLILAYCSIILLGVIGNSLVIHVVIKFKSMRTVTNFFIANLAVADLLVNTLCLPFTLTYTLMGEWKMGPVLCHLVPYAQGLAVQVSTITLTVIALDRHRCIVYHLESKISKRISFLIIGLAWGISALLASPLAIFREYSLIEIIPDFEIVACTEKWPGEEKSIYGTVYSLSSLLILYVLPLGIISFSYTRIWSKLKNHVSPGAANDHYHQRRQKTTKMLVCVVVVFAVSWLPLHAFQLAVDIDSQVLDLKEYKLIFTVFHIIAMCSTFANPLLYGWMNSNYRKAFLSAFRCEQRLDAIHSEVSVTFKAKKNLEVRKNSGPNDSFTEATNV
NPY Y2 blocker: NPY-Y2 receptor antagonists, primary screen, cell-based. AID 793, 2007. NPY-Y2 expressing cells, antagonist mode. 140,000 compounds, 0.99% hits. Neuropeptide Y receptor type 2 (Homo sapiens), P49146. inhibition, % at 2.7 µM;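 note: 0% = vehicle with agonist challenge and 100% = reference antagonist with challenge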
NPY-Y1 antag: NPY-Y1 receptor antagonists, primary screen, cell-based | inhibition, % at 3.6 µM | Neuropeptide Y receptor type 1 (Homo sapiens), P25929 | 200,000 compounds, 1% hits | HEK293-CNG Y1 cells, membrane potential fluorescence; NPY at EC95, then isoproterenol;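 active = inhibition above the campaign mean inhibition of all tested compounds plus 3 SD, cut at about 20% in these data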;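 note: 0% = DMSO wells given NPY plus isoproterenol and 100% = isoproterenol alone without NPY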
Target sequence (P25929 whole entry, looked up): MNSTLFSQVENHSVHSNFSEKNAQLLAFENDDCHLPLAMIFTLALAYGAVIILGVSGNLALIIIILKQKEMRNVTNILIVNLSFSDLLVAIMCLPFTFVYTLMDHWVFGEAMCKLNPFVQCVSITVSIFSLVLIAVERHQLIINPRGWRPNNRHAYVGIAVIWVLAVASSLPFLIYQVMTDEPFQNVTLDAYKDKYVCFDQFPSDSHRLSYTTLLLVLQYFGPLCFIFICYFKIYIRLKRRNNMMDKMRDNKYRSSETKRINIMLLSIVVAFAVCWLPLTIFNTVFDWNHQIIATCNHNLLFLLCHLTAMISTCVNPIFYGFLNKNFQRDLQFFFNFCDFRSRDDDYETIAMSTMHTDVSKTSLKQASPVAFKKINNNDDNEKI
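Material: Y1- and CNG-channel-expressing HEK293 cells / Probe or stimulus: NPY 25 nM then isoproterenol 1 µM plus Ro 20-1724 25 µM / Doses: 3.6 µM single dose, DMSO 0.4% / Schedule: compound incubation 1 h at room temperature, readout 45 min post-stimulation / Signal: membrane potential fluorescence / Benchmarks: isoproterenol-only wells as full block versus NPY-plus-isoproterenol wells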
Insulin prom inh: inhibitors of insulin promoter-driven GFP, primary screen, imaging, TRM-6 cells, eGFP reporter, cell count | reporter expression induced with tamoxifen | inhibition, % at 2 µM | 130,000 compounds, 0.9% hits | AID 1273, 2008;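 active = inhibition above the mean plus 3 SD, with well images judged a real hit on visual review, cut at about 60% in these data, passing the limit was not always enough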
NPY-Y1 PAM-ag: NPY-Y1 receptor potentiators or agonists, primary screen, cell-based. activation, % at 3.6 µM. 220,000 compounds, 0.37% hits. NPY-Y1 expressing cells, potentiator/agonist activation. Neuropeptide Y receptor type 1 (Homo sapiens), P25929; in the data active = activation above about 33%, passing the limit was not always enough;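 note: cells stimulated with NPY at EC10 then isoproterenol at EC100; 0% = low agonist plus stimulus and 100% = saturating agonist plus stimulus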
NPY1 antag conf: NPY-Y1 receptor antagonists, retest of hits, confirmation, HEK293-CNG cells, membrane potential fluorescence, triplicate; shares compounds with NPY-Y1 antag; AID 1254, 2008; inhibition, % at 3.6 µM; 1,200 compounds, 21% hits; cAMP; NPY challenge against isoproterenol-raised cAMP; in the data active = inhibition above about 20%;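 note: 0% = vehicle with agonist plus stimulus and 100% = stimulus alone without agonist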
NPY-Y2 antag ct: NPY-Y2 receptor antagonists, selectivity check, confirmation, counter-screen for NPY-Y1 antagonist project, HEK293-CNG cells, membrane potential fluorescence, triplicate. antagonism; cells given NPY, then isoproterenol. shares compounds with NPY-Y1 antag. 1,200 compounds, 28% hits. AID 1255, 2008. inhibition, % at 3.6 µM;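 note: 0% = DMSO with agonist challenge and 100% = reference antagonist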
Starred values were filed as active, the others as inactive; . = no result given; ! = not active in a repeat. Cut-off read from the data, not from the text of the source, unless noted: active = inhibition above about 17%; inactive = the rest.

SMILES	RAM inhibit	NPY2 pot ag	NPY Y2 blocker	NPY-Y1 antag	Insulin prom inh	NPY-Y1 PAM-ag	NPY1 antag conf	NPY-Y2 antag ct
Cc1cc(-c2nnc(CSc3nnc(NC(=O)c4ccc(C(C)(C)C)cc4)s3)o2)ccc1[N+](=O)[O-]	.	16.6	.	.	.	6.0	.	.
Cc1nn(C)cc1S(=O)(=O)N1CCN(Cc2ccc(F)cc2Cl)CC1	2.4	7.5	.	3.9	.	14.7	.	.
Cc1ccccc1Cn1nc(C)c(NC(=O)/C=C/c2cnn(C)c2)c1C	-1.0	11.7	-0.5	-1.3	38.5	-18.3	.	.
CCc1ccccc1NC(=O)CN(C)C(=O)Cn1cc(C(F)(F)F)cc(Cl)c1=O	4.8	0.7	.	-3.5	.	-11.6	.	.
CC(C)CC(c1nnnn1C(C)C)N1CCN(c2cccc(Cl)c2)CC1 (stereo not given)	1.3	-36.5	12.8	36.6*	.	-2.0	12.9	5.3
COc1ccc(CN(C(C)=O)c2cccc(C)c2C)cc1	1.1	-7.4	4.9	6.6	-184.6	-27.9	.	.
CCOc1cc(C)cc2oc(=O)cc(-c3ccccc3)c12	2.1	-14.8	15.1	13.9	-37.0	-1.2	.	.
Clc1cccc(OCCN2CCN(CCOc3cccc(Cl)c3)CC2)c1	1.5	-3.6	10.7	21.1*	0.0	-4.8	4.9	6.5
O=C(NC1CCCC1)C(c1ccco1)N(Cc1ccccc1)C(=O)c1csnn1 (stereo not given)	0.3	-1.3	14.3	30.3*	-63.9	0.1	3.7	4.6
CCOc1ccc(C2=Nn3c(nnc3-c3ccccc3OC)SC2)cc1	1.7	-31.1	5.6	26.4*	.	-22.9	6.6	26.9*
CCN(CC)CCn1c(=S)[nH]c2cc(C(=O)N3CC=C(c4ccccc4)CC3)ccc2c1=O	0.8	-5.7	.	3.8	-42.9	1.0	.	.
CCc1nc2ccccc2c(C(=O)NCc2ccccc2)c1C	0.4	-15.5	.	-0.8	.	-16.4	.	.
O=c1[nH]c(CSc2nnc(-c3ccccc3)n2C2CCCCC2)nc2ccccc12	7.2	10.4	0.4	29.9*	.	-3.8	-2.2	0.5
CN(C)c1ccnc(SCc2ccccc2Cl)c1C#N	2.9	-42.6	7.5	27.7*	72.7*	-92.7	16.3	29.4*
COc1ccc(C(=O)NC(NC(=S)Nc2ccc(S(N)(=O)=O)cc2)C(Cl)(Cl)Cl)cc1 (stereo not given)	1.5	-14.8	11.5	5.5	.	-31.0	.	.
O=C(O)c1nn(-c2ccccc2)nc1-c1nn(-c2ccccc2)nc1C(=O)O	8.9*	-18.9	8.9	30.8*	.	-32.5	10.0	9.6
COc1ccc(-c2cc(=O)oc(-c3cccc(C)c3)n2)cc1	.	-7.6	.	.	.	7.2	.	.
Cc1cccc2cc(CN(Cc3ccccc3)C(=S)NCCCN(C)C)c(=O)[nH]c12	0.5	-27.5	.	28.2*	.	-62.2	8.2	14.5
Cc1ccc(C)c(N2CCN(C(=O)C(Cc3ccccc3)n3cccc3)CC2)c1 (stereo not given)	5.7	-26.7	12.7	24.9*	.	-23.5	10.7	15.0
O=C(/C=C/c1ccc([N+](=O)[O-])cc1)N1CCN(c2ccccc2F)CC1	6.4	-0.1	5.0	-2.6	0.0	14.0	.	.
O=c1c(-c2nnc(SCc3ccc(Cl)cc3)o2)cccn1Cc1ccccc1	6.5	-21.9	4.2	14.8	-35.7	-33.3	.	.
CC(C)N(CCNCC(O)COc1ccc(C(C)(C)c2ccccc2)cc1)C(C)C (stereo not given)	-2.0	-6.2	.	24.8*	.	-22.2	14.0	26.4*
O=C1/C(=C/c2ccccn2)SC(=S)N1NS(=O)(=O)c1ccccc1	6.6	-28.9	.	23.7*	0.0	-30.9	19.1	14.0
COc1ccc(CNC(=O)COC(=O)CCc2nc3ccccc3c(=O)[nH]2)cc1	3.9	5.1	.	3.6	.	-1.5	.	.
CCOc1ccc(N2C(=O)C(CC(=O)Nc3ccccc3)N(Cc3ccccn3)C2=S)cc1 (stereo not given)	0.5	13.8	.	-9.7	.	22.9	.	.
SMILES	RAM inhibit	NPY2 pot ag	NPY Y2 blocker	NPY-Y1 antag	Insulin prom inh	NPY-Y1 PAM-ag	NPY1 antag conf	NPY-Y2 antag ct
Cc1cccc(OCC(=O)Nc2ccc(S(=O)(=O)Nc3cc(C)nc(C)n3)cc2)c1	1.2	-1.1	.	-5.2	.	16.2	.	.
Cc1cc(OCC(=O)N2CCc3ccccc3C2)c2c(-c3ccccc3)cc(=O)oc2c1	2.5	-21.7	13.3	20.8*	-60.0	-0.2	13.1	10.7
CCN(CC)c1ccc(S(=O)(=O)N2CCOCC2)cc1NS(C)(=O)=O	0.1	-0.9	.	2.9	.	-7.0	.	.
O=c1c(-c2cccc3ccccc23)[n+]([O-])c2ccccc2n1O	-0.8	-18.0	0.3	0.1	45.7	8.4	.	.
CCOC(=O)C1CCCN(C(=O)c2ccc(Cl)c(S(=O)(=O)N3CCCCCC3)c2)C1 (stereo not given)	0.6	-24.9	.	7.9	.	-18.4	.	.
CC1CCN(c2nc(-c3ccccc3O)nc3ccccc23)CC1	0.9	8.5	0.2	-0.6	-10.8	-5.8	.	.
O=C(c1ccccc1)c1ccccc1C(=O)N1CCN(C(=O)c2ccccc2)CC1	2.5	-18.5	.	6.4	.	-4.0	.	.
COc1cc(C2C(C#N)=C(N)Oc3n[nH]c(-c4cccnc4)c32)cc(Br)c1O (stereo not given)	1.0	-10.5	.	-3.6	-22.2	9.5	.	.
Cc1ccc(CNc2ccc(Cl)cc2[N+](=O)[O-])cc1	5.6	-18.1	5.4	24.3*	-15.6	-18.2	7.8	12.5
COc1ccc(NC(=O)c2c([N+](=O)[O-])c(C(C)(C)C)nn2C)cc1	.	-2.0	.	.	.	8.3	.	.
CN(C)c1ccc(N=Nc2ccccc2C(=O)OCC(=O)N2CCCC2)cc1	0.9	2.6	-0.8	0.1	.	-13.4	.	.
COC(=O)c1sc2ccccc2c1NC(=O)c1ccc(S(=O)(=O)N2CCC(C)CC2)cc1	5.5	-0.3	0.5	11.9	.	-14.5	.	.
CCN(Cc1ccccc1)C(c1cccc(C#N)c1)c1nnnn1C(C)(C)C (stereo not given)	2.6	-14.2	7.9	32.8*	-118.2	-13.7	3.5	5.3
COc1ccccc1-n1c(-c2ccccc2)c[n+]2c1CCc1ccccc1-2	0.6	14.0	.	33.3*	-100.0	-66.5	20.5*!	13.7
COCCn1c(SCC(=O)c2[nH]c(C)c(C(C)=O)c2C)nc2ccccc21	-0.3	-17.9	4.4	8.0	22.6	-17.1	.	.
COC(=O)c1c(SCC(=O)Nc2ccc(C)c(C)c2)nc(=O)[nH]c1C	.	-5.0	.	.	.	9.3	.	.
O=[N+]([O-])c1ccc(COc2ncnc3ccccc23)cc1	-0.4	-7.1	.	1.5	-13.3	1.6	.	.
CCC1=NN(C(=O)Cc2ccc([N+](=O)[O-])cc2)C(O)(c2ccncc2)C1 (stereo not given)	1.0	-8.1	.	-1.7	.	-20.2	.	.

Screening results (PubChem BioAssay)
